This is a sample that favours compounds with a hit; in the whole collection about 3.3% have one here.
PglD inh: PglD (C. jejuni) enzyme inhibition; 360,000 tested, 0.098% active; purified PglD enzyme, DTNB colorimetric CoA detection; inhibition, % at 12.5 µM; AID 602405; in the data active = inhibition above about 16%, passing the limit was not always enough; inconclusive = no clear call, values can overlap the other calls
C2C12 statin: suppression of simvastatin myotoxicity. C2C12 myotubes + simvastatin, ATP luminescence, 48 h; scaled: DMSO 0, geranylgeraniol control 100. rescue of ATP level, % at 7.49 µM. 330,000 tested, 0.78% active;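 active = mean ATP rescue above about 67%, or every replicate alone reaching that limit, limit read from the data, passing the limit was not always enough; inconclusive = no clear call, values can overlap the other calls; inactive = mean under the limit and some replicate under it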;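 also: myotubes were challenged with 10 µM simvastatin during compound exposure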
XiGFP reactiv: reactivates the inactive X chromosome in mouse fibroblasts | XiGFP mouse fibroblasts, % GFP-positive cells imaging, 3 d; cells co-treated with 5-aza-dC sensitizer; scaled so ellipticine positive control = 100% | activation, % at 7.58 µM | 360,000 tested, 0.055% active;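 active = mean normalized replicate activation at least 10% and every replicate at or above 10%; inconclusive = only one of the two criteria met; inactive = mean below 10% and not all replicates reach 10%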;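 also: 0% = median of on-plate neutral control wells and 100% = ellipticine 6 µM median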
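assay system = SV40-immortalized XiGFP fibroblast cells, line 68-5-11 | buffer or medium = DMEM plus 5-aza-dC sensitizer | doses = single-point pinned compound dosing | times = 3-day compound exposure, then 15 min fixation at room temperature | benchmarks = positive control ellipticine, 6 µM final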
FGF22 binding: shifts melting point of recombinant human FGF22. Q9HCT0. 340,000 tested, 1.5% active. recombinant FGF22 thermal shift, SYPRO orange fluorescence; percent of sucrose octasulfate shift, DMSO zero. activity (Tm shift, normalised), % at 9.99 µM;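 active = mean Tm shift, scaled 0 neutral to 100 positive control, at about 1.3% or above, every replicate too, limit read from the data; inconclusive = no clear call, values can overlap the other calls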
Target sequence (Q9HCT0 whole entry, looked up): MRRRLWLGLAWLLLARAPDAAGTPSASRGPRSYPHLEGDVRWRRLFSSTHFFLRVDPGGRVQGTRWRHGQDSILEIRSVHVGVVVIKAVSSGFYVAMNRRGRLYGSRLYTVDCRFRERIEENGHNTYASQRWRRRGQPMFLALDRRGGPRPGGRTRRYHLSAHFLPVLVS
DENV2 CPE rescue: DENV2-induced cell death inhibition; 350,000 tested, 1.7% active; CPE inhibition, % at 9.99 µM; DENV2-infected cells, cytopathic effect rescue, plate reader; in the data active = CPE inhibition above about 20%, passing the limit was not always enough; inconclusive = no clear call, values can overlap the other calls; tested in BHK-21 cells;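 also: 0% = median of neutral control wells and 100% = median of positive control wells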
E-sel inducer: E-selectin induction on HUVECs. HUVEC E-selectin immunofluorescence imaging; normalized: neutral wells 0, TNF-alpha wells 100. activation, % at 7.58 µM. 260,000 tested, 0.37% active;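 active = mean E-selectin-positive cell signal at least 10% of the positive control, reached in at least 60% of replicates, without over 20% cell loss; inconclusive = no rule given, readout overlaps actives, possibly toxicity-flagged; inactive = the rest, including those meeting only one limit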
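Test system: HUVEC; input: 3,000 HUVEC/well; measured by: immunofluorescence imaging; read-out: % PE-positive cells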
Active calls of the source: *; ? = inconclusive; nt = no result given; ! = not confirmed by another sample.

SMILES	PglD inh	C2C12 statin	XiGFP reactiv	FGF22 binding	DENV2 CPE rescue	E-sel inducer
C[C@H](CO)N1C[C@H](C)[C@H](CN(C)CC2CC2)Oc2c(NC(=O)c3ccc(-c4nccs4)cc3)cccc2C1=O	nt	nt	-1	1	-3	0
CC1CC2=C(C(=O)O1)C(c1ccc(Cl)cc1)Nc1ccccc1N2 (stereo not given)	nt	nt	0	0	88*	nt
CNC(=O)C[C@@H]1C(=O)N(CCc2ccccc2)CC1(C)C	nt	-3	0	43*	-7	-1
COc1ccc(Br)cc1C1SCCN1S(C)(=O)=O (stereo not given)	-2	118*	nt	nt	nt	nt
c1ccc(Nc2cccc3c(Nc4ccccc4)cccc23)cc1	5	nt	0	0	nt	0
C[C@@H]1CN([C@H](C)CO)C(=O)c2cc(NC(=O)Nc3cccc4ccccc34)ccc2O[C@@H](C)CCCCO[C@@H]1CN(C)C(=O)NC1CCCCC1	1	74*	0	0	16	1
COc1ccc(NC(=O)N(C)C[C@H]2Oc3ccc(NC(=O)Nc4ccccc4)cc3CC(=O)N([C@@H](C)CO)C[C@H]2C)cc1	4	-14	0	0	-11	1
Cc1ccc(S(=O)(=O)Nc2ccc3c(c2)C(=O)N([C@@H](C)CO)C[C@H](C)[C@@H](CN(C)C)OCCCC[C@@H](C)O3)cc1	5	0	0	0	-15	0
Oc1ccc(/C=N/n2cc(-c3ccccc3)[nH]c2=S)cc1	nt	nt	0	44*	2	3
Cc1ccc(/C=C2\SC(=O)N(CCC(=O)N3CCN(C)CC3)C2=O)cc1	3	-1	0	0	?	nt
C[C@@H]1CN([C@H](C)CO)C(=O)c2cccc(NC(=O)c3ccncc3)c2O[C@@H]1CN(C)Cc1ccc(C(=O)Nc2ccccc2N)cc1	-2	nt	4	0	-2	58*
COc1ccc(-c2oc(=O)c3cc(OC)c(OC)cc3c2C#CCCO)cc1	-1	-60	0	0	-7	7
CC(Oc1ccc(F)cc1)C(=O)Nc1nc(-c2ccccn2)cs1 (stereo not given)	-6	28	0	0	2	0
C[C@@H]1CCCCO[C@H](CN(C)C(=O)NC2CCCCC2)[C@@H](C)CN([C@H](C)CO)C(=O)c2cc(NC(=O)NC3CCCCC3)ccc2O1	2	nt	0	0	78*	0
OCCC1CN(CCCn2cccn2)CCN1Cc1ccccc1 (stereo not given)	4	3	0	43*	3	nt
CCOc1ccc(N2C(=O)c3ccccc3NC2(C)CC)cc1 (stereo not given)	3	1	0	0	14	0
COc1ccc(NS(=O)(=O)c2cc(NC(=O)c3cc(=O)c4ccccc4o3)ccc2OC)cc1	nt	nt	0	43*	2	0
COc1ccc(Cc2nc(-c3cccc(C)c3)no2)cc1	0	13	nt	nt	nt	nt
Brc1cnc2nc(SCc3nc4ccccc4[nH]3)[nH]c2c1	6	nt	0	0	?	53*
Cc1ccc(C(NC(=O)N2CCCC2)C(Cl)Cl)cc1F (stereo not given)	nt	nt	0	44*	3	nt
CCOc1ccc(NCC(=O)N/N=C/C=C/c2ccccc2)cc1	nt	nt	0	0	1	0
CCc1ccc(C(=O)COC(=O)C(CCSC)NC(=O)c2ccccc2)cc1 (stereo not given)	nt	nt	0	44*	0	nt
C[C@@H]1CN([C@H](C)CO)C(=O)c2cc(NC(=O)Nc3ccc(F)cc3)ccc2O[C@@H]1CN(C)S(=O)(=O)c1ccccc1	4	-35	1	0	-7	0
O=C(O)CCCCCCCCc1cn(CCc2c[nH]c3ccccc23)nn1	2	nt	0	0	21*	0
O=C(COC(=O)CNC(=O)c1ccc(Cl)cc1)Nc1ncc(C(F)(F)F)cc1Cl	nt	nt	0	0	76*	nt
SMILES	PglD inh	C2C12 statin	XiGFP reactiv	FGF22 binding	DENV2 CPE rescue	E-sel inducer
COCCNc1ncnc2c1ncn2[C@H]1CN(Cc2ccc(-c3ccccc3)cc2)C[C@@H](CO)O1	-3	3	0	0	-9	0
Cc1ncc([N+](=O)[O-])n1CCOC(=O)Nc1ccc([N+](=O)[O-])cc1	nt	nt	0	43*	9	nt
C[C@@H]1CCCCO[C@@H](CN(C)CC2CCCCC2)[C@@H](C)CN([C@@H](C)CO)C(=O)c2cc(NS(=O)(=O)c3ccccc3)ccc2O1	0	10	0	-1	6	0
CC[C@@H]1CC=CC[C@@H](C)Oc2ccccc2C(=O)N(C)[C@@H](C(C)C)C(=O)N1 (mixture of isomers)	nt	nt	0	nt	nt	nt
Cn1nnnc1SCC(=O)Nc1cccc([N+](=O)[O-])c1	nt	nt	0	43	-6	nt
Cc1noc(C)c1NC(=O)Nc1cccc2c1O[C@H](CN(C)S(=O)(=O)c1ccc(F)cc1)[C@@H](C)CN([C@H](C)CO)C2=O	-1	81*!	0	0	-1	-2
CCNC(=O)C[C@H]1CC[C@@H]2[C@@H](COc3ccc(NC(=O)Nc4ccc(F)cc4)cc3C(=O)N2C)O1	0	-5	0	1	19	0
CC(C)(C)N1CC23C=CC(C[C@@H]2C1=O)O3 (stereo not given in full)	-7	-5	0	0	-13	1
O=C(NC(=S)Nc1nc(-c2ccccc2)cs1)c1cccnc1	nt	nt	0	43*	19	0
COc1ccc(S(=O)(=O)Nc2ccc3c(c2)C(=O)N([C@H](C)CO)C[C@H](C)[C@H](CN(C)C(=O)Nc2ccc(C(F)(F)F)cc2)OCCCC[C@H](C)O3)cc1	0	nt	0	0	76*	0
Cc1ccc2cccc(OCC(=O)N3CCc4ccccc43)c2n1	2	9	0	0	1	11
COc1ccc2c3c([nH]c2c1)[C@H](CO)N(C)CC31CN(C(=O)c2cccnc2)C1	nt	nt	0	0	-8	0
C[C@@H]1CC[C@@]23COC(=O)C2=CCC[C@@H]3[C@@]1(C)CC/C(=C/CO)CO	-6	2	nt	0	18	nt
CC(C)NC(=O)N(C)C[C@H]1Oc2ncc(C#CC3CCCC3)cc2C(=O)N([C@H](C)CO)C[C@@H]1C	-1	26	-1	0	1	1
COc1cc(C)nc(N2CCC(C(=O)NCC3CCCO3)CC2)n1 (stereo not given)	3	13	0	0	44*	nt
C[C@@H]1CCCCO[C@@H](CN(C)CC2CCCCC2)[C@@H](C)CN([C@H](C)CO)C(=O)c2cc(NS(=O)(=O)c3ccc(Cl)cc3)ccc2O1	-3	-5	0	-1	63*!	nt
CN1C(=O)c2cc(NS(=O)(=O)c3ccc(Cl)cc3)ccc2OC[C@H]2O[C@H](CC(=O)O)CC[C@H]21	-2	17	0	0	3	0
CCNC(=O)C[C@H]1CC[C@H]2[C@H](COc3ccc(NC(=O)c4cccc(OC)c4)cc3C(=O)N2C)O1	-1	-7	0	0	-11	1
CNC[C@H]1Oc2cc(C#Cc3ccc(OC)cc3)ccc2S(=O)(=O)N([C@@H](C)CO)C[C@@H]1C	7	-55	1	0	33*	-2
